Measured values as given in ChEMBL document CHEMBL1125146, “The development of a novel series of (quinolin-2-ylmethoxy)phenyl-containing compounds as high-affinity leukotriene receptor antagonists. 3. Structural variation of the acidic side chain to give antagonists of enhanced potency” (J Med Chem, 1990).
Calls of active or inactive are those of the source. No cut-off for these calls is given here.

Tests used:
[1] = biological target: Cavia porcellus CysLT1 receptor; assay: In vitro binding affinity against cysteinyl leukotriene D4 receptor from guinea pig lung membrane
Cavia porcellus [2] = organism: Cavia porcellus; assay: Inhibition of leukotriene-induced contractions of peripheral guinea pig lung strip; format: functional, organism-based
In short: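 Peripheral guinea pig lung parenchymal strips were challenged with single spasmogen concentrations (LTC4, LTD4 or LTE4), washed, equilibrated, then rechallenged with or without compound. Compound was preincubated at least 5 min before spasmogen. Each tissue served as its own control and was standardized with 1 μM histamine.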

Cavia porcellus [3] = assay: (§1) Tested in vivo for LTD4-induced […] after oral administration by Dermal wheal assay method; format: functional
In short: (§2)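 Guinea pigs dosed orally, usually at a single dose, with full dose-response curves for selected compounds. Read-out was antagonism of wheal and flare from intradermal injection of 100 ng LTD4. Five or more animals per dose.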

Cavia porcellus [4] = assay: (§3) Tested in vivo for antigen-induced systemic anaphylaxis after oral administration; format: functional
Cavia porcellus [5] = assay: as §3; format: functional; set-up: concentration or dose not given beside the values
Cavia porcellus [6] = assay: as §1; format: functional; set-up: concentration or dose not given beside the values
In short: as §2

Cavia porcellus [7] = assay: Tested in vivo for antigen-induced systemic anaphylaxis after oral administration; inactive; format: functional, organism-based
Cavia porcellus [8] = assay: Tested in vivo for LTD4-induced […] after oral administration by Dermal wheal assay method; inactive; format: functional, organism-based
In short: as §2

| SMILES | Ki [1] | IC50 (Cavia porcellus [2]) | ED50 (Cavia porcellus [3]) | ED50 (Cavia porcellus [4]) | Inhibition (Cavia porcellus [5]) | Inhibition (Cavia porcellus [6]) | ED50 (Cavia porcellus [7]) | ED50 (Cavia porcellus [8]) |
| --- | --- | --- | --- | --- | --- | --- | --- | --- |
| c1ccc2nc(COc3ccc(OCCCc4nnn[nH]4)cc3)ccc2c1 | 69 nM | 250 nM | – | – | – | – | – | – |
| CC(Cc1cccc(OCc2ccc3ccccc3n2)c1)CC(C)C(=O)O (stereo unspecified) | 24 nM | 500 nM | – | – | – | – | – | – |
| CC(CCCc1nnn[nH]1)c1ccc(OCc2ccc3ccccc3n2)cc1 (stereo unspecified) | 43 nM | 170 nM | – | – | – | – | – | – |
| c1ccc2nc(COc3ccc(CC4CCCC4Cc4nnn[nH]4)cc3)ccc2c1 (stereo unspecified) | 15 nM | 20 nM | 10 mg/kg | 12 mg/kg | – | – | – | – |
| CC(CCc1cccc(OCc2ccc3ccccc3n2)c1)CC(=O)O (stereo unspecified) | 70 nM | 800 nM | – | – | – | – | – | – |
| CCCC(CCC(=O)O)Cc1ccc(OCc2ccc3ccccc3n2)cc1 (stereo unspecified) | 21 nM | 30 nM | 6.5 mg/kg | 9.7 mg/kg | – | – | – | – |
| O=C(O)CCC(Cc1ccc(OCc2ccc3ccccc3n2)cc1)c1ccccc1 (stereo unspecified) | 31 nM | 65 nM | – | – | 50% | 33% | – | – |
| c1cc(OCCCc2nnn[nH]2)cc(OCc2ccc3ccccc3n2)c1 | 42 nM | 79 nM | – | – | – | – | – | – |
| CC(CCc1nnn[nH]1)Cc1ccc(OCc2ccc3ccccc3n2)cc1 (stereo unspecified) | 12 nM | 27 nM | 2.5 mg/kg | 1.2 mg/kg | – | – | – | – |
| O=C(O)CC1CCCC1Cc1ccc(OCc2ccc3ccccc3n2)cc1 (stereo unspecified) | 100 nM | 90 nM | – | – | – | – | – | – |
| CCCC(CCc1nnn[nH]1)Cc1ccc(OCc2ccc3ccccc3n2)cc1 (stereo unspecified) | – | 32 nM | 7.2 mg/kg | 7 mg/kg | – | – | – | – |
| O=C(O)CCCOc1ccc(OCc2ccc3ccccc3n2)cc1 | 1200 nM | 800 nM | – | – | – | – | – | – |
| O=C(O)CCC(Cc1cccc(OCc2ccc3ccccc3n2)c1)c1ccccc1 (stereo unspecified) | 52 nM | 56 nM | – | – | 100% | 78% | – | – |
| O=C(O)CC1(CCc2ccc(OCc3ccc4ccccc4n3)cc2)CCCC1 | 51 nM | 60 nM | – | – | 17% | 73% | – | – |
| CC(CCCC(=O)O)c1cccc(OCc2ccc3ccccc3n2)c1 (stereo unspecified) | 90 nM | 500 nM | – | – | – | – | – | – |
| CC(CCc1nnn[nH]1)Cc1cccc(OCc2ccc3ccccc3n2)c1 (stereo unspecified) | 34 nM | 150 nM | – | – | – | 40% | – | – |
| c1cc(CCCCc2nnn[nH]2)cc(OCc2ccc3ccccc3n2)c1 | 20 nM | 105 nM | – | – | 83% | 16% | – | – |

| SMILES | Ki [1] | IC50 (Cavia porcellus [2]) | ED50 (Cavia porcellus [3]) | ED50 (Cavia porcellus [4]) | Inhibition (Cavia porcellus [5]) | Inhibition (Cavia porcellus [6]) | ED50 (Cavia porcellus [7]) | ED50 (Cavia porcellus [8]) |
| --- | --- | --- | --- | --- | --- | --- | --- | --- |
| c1ccc2nc(COc3ccc(CCCCc4nnn[nH]4)cc3)ccc2c1 | – | 45 nM | – | – | 100% | 38% | – | – |
| c1ccc2nc(COc3ccc(CCC4(Cc5nnn[nH]5)CCCC4)cc3)ccc2c1 | 25 nM | 37 nM | 4.2 mg/kg | 2.8 mg/kg | – | – | – | – |
| CC(CCc1cccc(OCc2ccc3ccccc3n2)c1)Cc1nnn[nH]1 (stereo unspecified) | 17 nM | 45 nM | 2.8 mg/kg | – | 27% | – | – | – |
| CC(CCC(=O)O)Cc1ccc(OCc2ccc3ccccc3n2)cc1 (stereo unspecified) | 43 nM | 100 nM | – | – | – | – | – | – |
| O=C(O)CCCCc1ccc(OCc2ccc3ccccc3n2)cc1 | 110 nM | 450 nM | – | – | – | – | – | – |
| COc1cc(C(=O)NS(=O)(=O)c2ccccc2)ccc1Cn1ncc2ccc(NC(=O)OC3CCCC3)cc21 [ICI-198615] | 0.2 nM | 0.4 nM | > 30 mg/kg | – | 0% | – | – | – |
| CC(CCCc1cccc(OCc2ccc3ccccc3n2)c1)C(=O)O (stereo unspecified) | 85 nM | 75 nM | – | – | – | – | – | – |
| CCCc1c(OCCCCc2nnn[nH]2)ccc(C(C)=O)c1O [TOMELUKAST] | – | 1500 nM | > 30 mg/kg | > 30 mg/kg | – | – | – | – |
| O=C(O)CCCCc1cccc(OCc2ccc3ccccc3n2)c1 | 100 nM | 370 nM | – | – | – | – | – | – |
| CC(CCC(=O)O)Cc1cccc(OCc2ccc3ccccc3n2)c1 (stereo unspecified) | 140 nM | 500 nM | – | – | – | – | – | – |
| CCCc1c(OCC(O)COc2ccc3c(=O)cc(C(=O)O)oc3c2CCC)ccc(C(C)=O)c1O (stereo unspecified) [FPL-55712] | – | 800 nM | – | – | – | – | inactive | inactive |
| CCCC(CCC(=O)O)Cc1cccc(OCc2ccc3ccccc3n2)c1 (stereo unspecified) | 50 nM | 70 nM | – | – | – | – | – | – |
| c1ccc(C(CCc2nnn[nH]2)Cc2ccc(OCc3ccc4ccccc4n3)cc2)cc1 (stereo unspecified) | 8 nM | 14 nM | – | – | – | – | – | – |
| CC(CCCc1nnn[nH]1)c1cccc(OCc2ccc3ccccc3n2)c1 (stereo unspecified) | 31 nM | 250 nM | – | – | – | 62% | – | – |
| CCCC(CCc1nnn[nH]1)Cc1cccc(OCc2ccc3ccccc3n2)c1 (stereo unspecified) | 11 nM | 16 nM | – | – | – | 38% | – | – |
| c1ccc(C(CCc2nnn[nH]2)Cc2cccc(OCc3ccc4ccccc4n3)c2)cc1 (stereo unspecified) | 14 nM | 24 nM | – | – | – | 61% | – | – |
| CC(CCc1ccc(OCc2ccc3ccccc3n2)cc1)Cc1nnn[nH]1 (stereo unspecified) | 25 nM | 20 nM | – | – | – | – | – | – |
